S1P3 antagonist = S1P3 (human) receptor antagonism; Q99500; CHO S1P3 NFAT-BLA reporter, FRET fluorescence, antagonist mode; inhibition, % at 4.98 µM; hit rate 0.27% among 170,000; AID 485;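 active = inhibition above the plate cutoff, the mean inhibition of test wells on that plate plus 3 SD, cut at about 28% in these data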;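 note: cells challenged with S1P at its EC80 of 0.8 µM; blue over green emission ratio from cleaved BLA substrate after 4 h stimulation; 0% = S1P-stimulated wells and 100% = unstimulated DMSO-only wells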
Mdm2 ligase inh = blocks human Mdm2 ubiquitin ligase activity; Q00987; cell-based MDM2 ubiquitination luciferase reporter, 2 h; 0 = plate control, 100 = twice control, blank-subtracted; signal enhancement, % at 5 µM; hit rate 0.11% among 210,000;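 active = signal enhancement of 30% or more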;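 note: luminescence tracks abundance of the self-degrading MDM2-luciferase fusion protein; higher signal means inhibition of MDM2 E3 ligase activity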
Target sequence (Q00987 whole entry, looked up, the tested form may be a part): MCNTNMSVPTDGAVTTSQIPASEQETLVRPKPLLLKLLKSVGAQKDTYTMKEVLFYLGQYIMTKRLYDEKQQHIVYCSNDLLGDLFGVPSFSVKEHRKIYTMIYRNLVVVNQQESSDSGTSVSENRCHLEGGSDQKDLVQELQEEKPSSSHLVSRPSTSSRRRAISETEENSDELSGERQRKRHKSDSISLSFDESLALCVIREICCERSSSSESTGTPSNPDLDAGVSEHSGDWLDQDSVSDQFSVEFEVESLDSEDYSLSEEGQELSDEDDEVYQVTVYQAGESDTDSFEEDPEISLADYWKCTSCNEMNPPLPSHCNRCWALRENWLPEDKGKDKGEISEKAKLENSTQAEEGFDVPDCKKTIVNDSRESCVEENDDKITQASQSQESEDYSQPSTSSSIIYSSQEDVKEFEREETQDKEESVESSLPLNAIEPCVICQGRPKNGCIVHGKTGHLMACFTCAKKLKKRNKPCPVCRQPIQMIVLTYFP
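System: stable MDM2–luciferase fusion reporter cells / Input: 2000 cells seeded into each well / Schedule: 4 h settle plus 2 h compound, 37 °C / Compound: single-point 5 µM / Buffer or medium: cells held in DMEM / Benchmarks: control and blank well means / Evaluation: percent signal gain over controls, blank-subtracted / Measured by: luciferase luminescence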
CHOP inh = CHOP inhibition in unfolded protein response; CHO-K1 CHOP-promoter luciferase, tunicamycin-induced, 15-18 h; inhibition, % at 10 µM; hit rate 3.8% among 220,000;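 active = compounds that reduced the stress-induced luciferase reporter signal by more than about 70% of percent inhibition, limit read from the data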;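 note: 0% = tunicamycin plus vehicle and 100% = wells without tunicamycin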
Hsp70 activator = switches on Hsp70 transcription | HeLa Hsp70 promoter luciferase reporter, luminescence; scaled: vehicle 0, proteasome-inhibitor control 100% | activation, % at 10 µM | hit rate 0.04% among 200,000;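 active = activation above the mean across all tested compounds plus 3 SD, cutoff set per campaign, cut at about 5.5% in these data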;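 note: 100% = MG132 at 30 µM as the positive control and 0% = DMSO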
Numbers without * were called inactive. A selection: hits, their analogues and other compounds. The true share with any hit is near 4%.

`Cc1ccc(C(C(=O)NCc2ccco2)N(C(=O)CNC(=O)c2cccs2)c2c(C)cc(C)cc2C)cc1` (stereo unspecified) gave Mdm2 ligase inh -3, CHOP inh 74* and Hsp70 activator 0.
Screening CCn1c(O)c(/C=C2\C=Nc3ccccc32)sc1=Nc1ccccc1 returned Mdm2 ligase inh -13, CHOP inh 79* and Hsp70 activator 0.
For NNC(=O)c1ccc(COc2ccc3ccccc3c2)cc1 the results were S1P3 antagonist -7 and CHOP inh 85*.
Screening C=CCN1C(=O)/C(=C2/Sc3ccc(OC)cc3N2C)SC1=Nc1ccccc1 returned S1P3 antagonist -5, Mdm2 ligase inh -4, CHOP inh 74* and Hsp70 activator 0.
For CN(C)C(=O)CCSc1nnc(-c2ccco2)o1 the results were S1P3 antagonist -5, Mdm2 ligase inh -1, CHOP inh 32 and Hsp70 activator 0.
COc1ccc(C2CC(O)(c3ccccc3)Oc3c(C)ccc(C)c32)cc1 (stereo unspecified) was read as Mdm2 ligase inh 4 and CHOP inh 98*.
Screening Cc1csc(NC(=O)CSc2ccc(-c3ccccc3)nn2)n1 returned S1P3 antagonist 4, Mdm2 ligase inh -7, CHOP inh -12 and Hsp70 activator 0.
Screening COc1ccc(CCC(C)Nc2cccc(C)c2)cc1 (stereo unspecified) returned Mdm2 ligase inh -16, CHOP inh 82* and Hsp70 activator 0.
Screening CC1CCCCN1C(=S)NCc1ccco1 (stereo unspecified) returned S1P3 antagonist -2, Mdm2 ligase inh -6, CHOP inh 15 and Hsp70 activator 0.
`Clc1ccc(-c2noc(CSc3nnc(Cc4cccs4)n3-c3ccccc3)n2)cc1` gave Mdm2 ligase inh -13, CHOP inh 81* and Hsp70 activator 0.
Screening CC(C(=O)NC1=NCCS1)N1C(=O)C2CC=CCC2C1=O (stereo unspecified) returned S1P3 antagonist -12, Mdm2 ligase inh -16, CHOP inh 83* and Hsp70 activator 0.
Screening COc1ccc(CNC(=O)COC(=O)c2ccccn2)cc1 returned S1P3 antagonist -24, Mdm2 ligase inh -6, CHOP inh -3 and Hsp70 activator 0.
For CCN(CCNC(=O)CC1Oc2ccccc2NC1=O)c1ccccc1 (stereo unspecified) the results were S1P3 antagonist -9, Mdm2 ligase inh -2, CHOP inh 14 and Hsp70 activator 0.
CC(C)(C)c1ccc(NC(=O)Cn2cnc3cc([N+](=O)[O-])ccc3c2=O)cc1 was read as S1P3 antagonist -11, Mdm2 ligase inh -1, CHOP inh 91* and Hsp70 activator 0.
CCCC(=O)NC(c1cccs1)c1cc([N+](=O)[O-])c2cccnc2c1O (stereo unspecified) was read as S1P3 antagonist -12, CHOP inh 36 and Hsp70 activator 0.
For O=C(Cn1cnc2ccccc2c1=O)Nc1nnc(SCc2ccc(Cl)cc2)s1 the results were S1P3 antagonist -4 and CHOP inh 86*.
Screening CC1CCCC(C)N1C(=O)CSc1nnc(COc2ccccc2)n1-c1ccccc1 (stereo unspecified) returned Mdm2 ligase inh 14, CHOP inh 38 and Hsp70 activator 0.
For COc1ccc(-c2csc(N(Cc3ccccc3)C(=O)COc3ccc(Cl)cc3)n2)cc1 the results were Mdm2 ligase inh -26, CHOP inh 91* and Hsp70 activator 0.
O=C1/C(=C/c2ccccc2)CCCc2ccccc21 was read as Mdm2 ligase inh -10, CHOP inh 89* and Hsp70 activator 0.
For O=C(NN1CCN(Cc2ccccc2)CC1)c1ccc(Cl)cc1 the results were S1P3 antagonist 2, Mdm2 ligase inh -4, CHOP inh 4 and Hsp70 activator 0.
For NS(=O)(=O)c1ccc(CCNc2ncnc3sccc23)cc1 the results were S1P3 antagonist -29, Mdm2 ligase inh -19 and Hsp70 activator 0.
`CCOC(=O)c1cc(-c2ccccc2)n(CCC(=O)O)c1C` gave Mdm2 ligase inh -8, CHOP inh 20 and Hsp70 activator 0.
Screening CCn1c(-c2cc(-c3cc(C)ccc3C)nc3ccccc23)n[nH]c1=S returned S1P3 antagonist 0, Mdm2 ligase inh 5, CHOP inh 3 and Hsp70 activator 0.
`N#Cc1c(NC(=O)CSc2ncn[nH]2)sc2c1CCCC2` gave Mdm2 ligase inh -12, CHOP inh 78* and Hsp70 activator -1.
`Cc1cccc(N=Cc2[nH]c3ccc(Br)c(Cl)c3c2O)c1` gave S1P3 antagonist 4, Mdm2 ligase inh 4, CHOP inh 90* and Hsp70 activator 0.

Screening data as filed in PubChem.
